TAAR1 agonist – agonists of human TAAR1 | Q96RJ0 | CHO RD-HGA16 TAAR1, Fluo-8 calcium fluorescence; vehicle wells 0%, saturating PEA agonist 100% | activation, % at 3 µM | actives 0.99% (n = 360,000);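 active means activation above the mean activation of all test compounds in the run plus 3 SD, cut at about 38% in these data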
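Test system: RD-HGA16 (CHO) cells co-expressing Gα16 and hTAAR1 | Doses: Single dose, 3 µM | Schedule: 17-24 h seeding, 75 min 37 °C dye, 30 min RT | Evaluation: % activation from peak over basal fluorescence ratio, DMSO-to-PEA scaled | Technique: Kinetic Fluo-8 calcium fluorescence | Benchmarks: Low control DMSO, high control PEA (EC100)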
MPTP block – inhibitors of mitochondrial permeability transition pore; isolated mouse mitochondria, Ca2+ swelling absorbance, 30 min; inhibition, % at 10 µM; actives 1.4% (n = 360,000);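 active means inhibition of 50% or more, scaled per plate between neutral and stimulator controls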
GPR7 antagonist – blocks human GPR7 receptor signaling; inhibition, % at 4.4 µM; actives 1.1% (n = 290,000); AID 1861; GPR7-expressing cells, fluorescence antagonist assay; in the data active means inhibition above about 16%, passing the limit was not always enough;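 further: cells stimulated with the agonist NPW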
TAAR1 antagonist – antagonists of human TAAR1; CHO RD-HGA16 TAAR1, Fluo-8 calcium fluorescence, antagonist; inhibition, % at 3 µM; actives 1.5% (n = 360,000); AID 624466;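 active means inhibition above a per-plate cutoff, the mean inhibition of test compounds on that plate plus 3 SD, cut at about 49% in these data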
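Test system: hTAAR1-expressing CHO RD-HGA16 cells, Gα16-coupled; Probe or stimulus: EC80 β-phenethylamine stimulus; Compound dosing: single nominal final test compound concentration of 3 µM; Timing: 140 s kinetic read after compound, 140 s after agonist; Signal: Fluo-8 calcium-sensitive fluorescence; Measure: % inhibition of agonist calcium response; Controls: DMSO and EC80 PEA controls.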
DAGLB inhibitor – diacylglycerol lipase beta (human) inhibition; Q8NCG7; HEK293T DAGLB membrane lysate, EnzChek fluorogenic substrate; inhibition, % at 5.17 µM; actives 0.059% (n = 340,000); AID 504411; in the data active means inhibition above about 34%
Target sequence (Q8NCG7 whole entry, looked up): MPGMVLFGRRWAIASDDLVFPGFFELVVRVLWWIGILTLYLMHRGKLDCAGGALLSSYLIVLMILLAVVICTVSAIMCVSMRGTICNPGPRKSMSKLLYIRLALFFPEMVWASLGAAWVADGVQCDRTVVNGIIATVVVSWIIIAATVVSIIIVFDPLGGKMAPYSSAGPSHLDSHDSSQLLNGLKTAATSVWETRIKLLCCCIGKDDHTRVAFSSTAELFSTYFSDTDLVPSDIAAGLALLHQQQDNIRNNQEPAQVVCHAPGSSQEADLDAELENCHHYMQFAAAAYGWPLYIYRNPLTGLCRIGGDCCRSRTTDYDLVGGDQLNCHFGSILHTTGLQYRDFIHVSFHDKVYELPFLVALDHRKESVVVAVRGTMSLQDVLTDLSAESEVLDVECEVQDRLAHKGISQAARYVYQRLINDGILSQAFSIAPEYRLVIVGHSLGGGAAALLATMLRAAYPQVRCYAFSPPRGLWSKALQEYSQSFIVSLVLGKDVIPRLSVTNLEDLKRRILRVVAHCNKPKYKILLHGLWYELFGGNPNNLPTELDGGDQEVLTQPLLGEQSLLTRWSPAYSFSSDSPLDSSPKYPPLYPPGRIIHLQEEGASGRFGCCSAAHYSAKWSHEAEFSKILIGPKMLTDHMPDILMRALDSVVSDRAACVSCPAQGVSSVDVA
GPR7 antag cf – human GPR7 antagonism, confirmation assay | actives 52% (n = 2,400) | inhibition, % at 4.4 µM | AID 1952 | shares compounds with GPR7 antagonist | GPR7-expressing cells, calcium fluorescence antagonist mode; in the data active means inhibition above about 24%;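 further: stimulated with the GPR7 agonist NPW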
MCHR1 antagonist – MCHR1 (human) antagonism in GPR7 counter-screen. shares compounds with GPR7 antagonist. MCHR1-expressing cells, fluorescence antagonist assay. inhibition, % at 4.4 µM. actives 62% (n = 2,400). AID 2148
Rh123 counter – membrane potential counter-screen of mitochondrial pore inhibitors; shares compounds with MPTP block; isolated mitochondria, Rhodamine 123 fluorescence; inhibition, % at 10 µM; actives 78% (n = 5,000)
Large screens that a line does not name were inactive (follow-up assays come after a bar, where shown). Compounds with a hit are over-represented: about 4% of the library has one in this group of screens. Unless noted, no stated cut-off is given here; in the data, active means inhibition above about 22%; inactive means the rest.

COc1ccc(C=O)cc1COc1ccc(C)cc1[N+](=O)[O-]	GPR7 antagonist 31 | GPR7 antag cf 28 | MCHR1 antagonist 61
COc1ccc(CC2(CO)CCN(Cc3nc(C(C)C)cs3)CC2)cc1	GPR7 antagonist 25 | GPR7 antag cf inactive | MCHR1 antagonist 40
S=C(NCc1ccccc1)Nc1ccc(Oc2ccccc2)cc1	MPTP block 86, GPR7 antagonist 28 | GPR7 antag cf inactive | MCHR1 antagonist 29 | Rh123 counter 87
CCOC(=O)C1(C)CCCN(C(=O)c2cc(C#N)cs2)C1 (stereo unspecified)	none (no result: GPR7 antagonist, DAGLB inhibitor)
COC(=O)Cc1ccc(NC(=S)NCCSc2ccc(C)cc2)cc1	none
CSCCC(NC(=O)c1ccco1)C(=O)OC(C)C(=O)NC(=O)NC1CCCCC1 (stereo unspecified)	GPR7 antagonist 29 | GPR7 antag cf inactive | MCHR1 antagonist 48
O=C(Nc1ccc(Br)cc1)Nc1ccccc1Cl	MPTP block 78, GPR7 antagonist 73 | GPR7 antag cf 79 | MCHR1 antagonist 63 | Rh123 counter 103
Cc1cccc(Cn2c(C)nc3ccc([N+](=O)[O-])cc3c2=O)c1	GPR7 antagonist 45.4 | GPR7 antag cf 35.8 | MCHR1 antagonist 42.9
Fc1cccc(NC(=S)NNc2ccccc2)c1	none
CCOC(=O)/C(C#N)=C1\Nc2ccccc2N=C1N(CC(C)C)CC(C)C	none
Nc1nnnn1CC(=O)OCc1cccc(Br)c1	GPR7 antagonist 27 | GPR7 antag cf inactive | MCHR1 antagonist inactive
Cn1nc(C(=O)OCC(=O)c2ccc[nH]2)c2ccccc2c1=O	none
COc1ccccc1-c1cc(-c2ccc(O)cc2)nc(N)c1C#N	GPR7 antagonist 37 | GPR7 antag cf inactive | MCHR1 antagonist inactive
CN(C)Cc1csc(NC(=O)Nc2ccccc2Cc2ccccc2)n1	none (no result: GPR7 antagonist, DAGLB inhibitor)
CCCNC(=O)C1(C)CCCN(Cc2c(F)cccc2F)C1 (stereo unspecified)	none (no result: GPR7 antagonist, DAGLB inhibitor)
CCC(=O)OCC(=O)c1c(N)n(Cc2ccccc2)c(=O)n(C)c1=O	none
COc1ccc(C2CC(c3cccc(OC)c3)n3nc(N)nc3N2)cc1 (stereo unspecified)	GPR7 antagonist 39.3 | GPR7 antag cf inactive | MCHR1 antagonist inactive
CCN(CC(=O)Nc1cccc(C#N)c1)CC(=O)Nc1cccc(OC)c1	GPR7 antagonist 27 | GPR7 antag cf 30 | MCHR1 antagonist inactive
COc1ccc(Cl)cc1N(C(=O)c1ccco1)C(C(=O)NC1CCCC1)c1cccnc1 (stereo unspecified)	GPR7 antagonist 23 | GPR7 antag cf inactive | MCHR1 antagonist inactive
COc1ccc(OC)c2sc(N(CCN(C)C)C(=O)/C=C/c3cccs3)nc12	GPR7 antagonist 31 | GPR7 antag cf inactive | MCHR1 antagonist inactive
c1ccc(-c2ccc(CN3CCSCC3)cc2)cc1	GPR7 antagonist 24 | GPR7 antag cf inactive | MCHR1 antagonist inactive
COc1ccc(CN2C(=O)C(CC(=O)NCc3cccc4ccccc34)CC(C(=O)N(C(C)C)C(C)C)=C2C)cc1 (stereo unspecified)	none (no result: GPR7 antagonist, DAGLB inhibitor)
Nc1[nH]c(C(=O)c2ccccc2)c(-c2ccccn2)c1C(=O)c1c[nH]c2ccc(F)cc12	none (no result: MPTP block, GPR7 antagonist, DAGLB inhibitor)
Nc1n[nH]c(N)c1N=Nc1cccc(C(F)(F)F)c1	GPR7 antagonist 41 | GPR7 antag cf 38 | MCHR1 antagonist 36
CCC(=O)N1CCC1(C)C(=O)Nc1ccc2scnc2c1 (stereo unspecified)	none (no result: GPR7 antagonist, DAGLB inhibitor)
CCC1CCCCN1C(=O)c1sc2nc(C)nc(N(CC)CC)c2c1C (stereo unspecified)	GPR7 antagonist 25 | GPR7 antag cf inactive | MCHR1 antagonist inactive
CCc1nc2c(OCCC3CCCCC3)cccn2c1N(C=O)Cc1ccccc1	none (no result: GPR7 antagonist, DAGLB inhibitor)
O=C(O)Cc1ccc(C(=O)c2ccc(F)cc2)s1	GPR7 antagonist 23 | GPR7 antag cf inactive | MCHR1 antagonist inactive
CC(C)CCN1CCN(Cc2cccc3nonc23)CC1CCO (stereo unspecified)	GPR7 antagonist 24 | GPR7 antag cf inactive | MCHR1 antagonist inactive
COc1ccc(OC)c(N(CC(=O)N2CCC(C)CC2)S(=O)(=O)c2ccccc2)c1	GPR7 antagonist 26 | GPR7 antag cf inactive | MCHR1 antagonist inactive
COc1ccc(N(C(=O)c2ccco2)C(C(=O)NC2CCCC2)c2ccc(OC)c(OC)c2)cc1 (stereo unspecified)	none
CCOC(=O)COc1c(Cl)cc(C2NC(=S)NC(c3ccccc3)=C2C(C)=O)cc1OC (stereo unspecified)	GPR7 antagonist 24 | GPR7 antag cf 28 | MCHR1 antagonist inactive
CN1CCN(c2nc(-c3ccc(Cl)cc3)cc(=O)[nH]2)CC1	none
CN(CCNC(=O)c1cccc(N2CCCC2=O)c1)Cc1ccccc1	none
CCCS(=O)(=O)NC(=O)C1(C)CCCN(C(=O)c2nc3ccccc3s2)C1 (stereo unspecified)	none (no result: GPR7 antagonist, DAGLB inhibitor)
C[C@H](CO)N1C[C@H](C)[C@@H](CN(C)C(=O)C2CC2)OCc2cn(nn2)CCCC1=O	none (no result: MPTP block, GPR7 antagonist, DAGLB inhibitor)
O=[N+]([O-])c1cc(S(=O)(=O)NCCN2CCOCC2)ccc1Cl	none
CCCCNC1c2ccccc2C(=O)N1Cc1ccccc1 (stereo unspecified)	GPR7 antagonist 28 | GPR7 antag cf inactive | MCHR1 antagonist inactive
COc1ccc(-c2cccc(N3CCN(c4ccccn4)CC3)n2)cc1OC	none (no result: GPR7 antagonist, DAGLB inhibitor)
Fc1cccc(Cc2c(-c3ccc(Cl)cc3)nc3ccc(Br)cn23)c1	none (no result: GPR7 antagonist, DAGLB inhibitor)
CC(C)n1cc(NC(=O)c2cc(-c3ccccc3)on2)cn1	GPR7 antagonist 24 | GPR7 antag cf inactive | MCHR1 antagonist 30
CCC(CC)C1C(C#N)=C(N)SC(N)=C1C#N	GPR7 antagonist 22.3 | GPR7 antag cf inactive | MCHR1 antagonist inactive
Clc1ccc2c(N/N=C/c3cccnc3)ccnc2c1	none
C=CCS(=O)(=O)N1CCCC(Cc2ccccc2C)(C(=O)OCC)C1 (stereo unspecified)	GPR7 antagonist 31 | GPR7 antag cf inactive | MCHR1 antagonist inactive
CCC(c1nnnn1Cc1ccc(F)cc1)N1CCN(C2CCCCC2)CC1 (stereo unspecified)	GPR7 antagonist 45.8 | GPR7 antag cf 43.4 | MCHR1 antagonist 29.0
CCNc1c2c3c(cccc3n(C)c1=O)C(=O)c1ccccc1-2	none (no result: TAAR1 agonist, MPTP block, TAAR1 antagonist, DAGLB inhibitor)
CC1CN(C(=O)CCC(=O)NCc2ccc(F)cc2)c2ccccc2S1 (stereo unspecified)	GPR7 antagonist 28.0 | GPR7 antag cf inactive | MCHR1 antagonist inactive
O=S(=O)(/N=C(/c1ccccc1)N1CCCCCC1)c1ccccc1	GPR7 antagonist 33 | GPR7 antag cf inactive | MCHR1 antagonist inactive

High-throughput results deposited in PubChem BioAssay by several laboratories.
